Source: ChEMBL document CHEMBL1139838 (J Med Chem, 2007)
pKi: −log10 of the molar value. Activity calls are given as the source filed them. The calls are words filed in the database; no cut-off is given here. Where a SMILES comes first, the peptide text is derived from it. [ ]: non-standard residue; d: D form. Tic = O=C(O)[C@@H]1Cc2ccccc2CN1; Cha = N[C@@H](CC1CCCCC1)C(=O)O

Assays:
[1] = target: Mu-type opioid receptor (Rattus norvegicus, UniProt P33535); experiment: Displacement of [3H]DAMGO from mu opioid receptor in Wistar rat brain membrane; assay type: cell membranes
Summary of the method: (§1)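 Wistar rat brain membranes in 50 mM Tris·HCl pH 7.4 with 200-300 µg protein. Tritiated ligand at 0.5-1 nM, with fresh unlabeled peptide at 10^-12 to 10^-5 M, for 45 min at 35 °C. Stopped by rapid GF/C filtration and ice-cold buffer washes, then scintillation counting. Nonspecific binding defined with 10 µM naloxone. Duplicates, repeated two or three times, mean ± SEM.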

[2] = target: Delta-type opioid receptor (Rattus norvegicus, UniProt P33533); experiment: Displacement of [3H]Ile5,6-deltorphin from delta opioid receptor in Wistar rat brain membrane; assay type: cell membranes; summary of the method: as §1
[3] = target: Delta-type opioid receptor (Homo sapiens) (UniProt P41143); experiment: Activity at human delta opioid receptor expressed in CHO cells by [35S]GTP-gamma-S binding assay; assay type: functional, cell-based
[4] = target: Delta-type opioid receptor (Mus musculus) (UniProt P32300); conditions: Vas deferens
[5] = target: Mu-type opioid receptor (Cavia porcellus) (UniProt P97266); conditions: Ileum
[6] = target: Mu-type opioid receptor (Cavia porcellus) (UniProt P97266); conditions: Ileum; remark: listed apart in the source

Chain of Delta-type opioid receptor (Mus musculus) (P32300 whole entry): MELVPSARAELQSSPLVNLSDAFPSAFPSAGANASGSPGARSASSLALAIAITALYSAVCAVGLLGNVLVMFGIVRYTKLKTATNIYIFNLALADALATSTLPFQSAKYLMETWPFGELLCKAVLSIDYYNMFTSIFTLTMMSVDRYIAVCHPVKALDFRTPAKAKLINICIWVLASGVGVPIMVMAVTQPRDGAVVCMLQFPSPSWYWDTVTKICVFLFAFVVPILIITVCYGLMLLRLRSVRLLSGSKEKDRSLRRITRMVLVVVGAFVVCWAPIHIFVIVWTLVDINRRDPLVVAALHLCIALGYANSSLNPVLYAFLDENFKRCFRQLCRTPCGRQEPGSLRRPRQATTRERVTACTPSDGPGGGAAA
Chain of Delta-type opioid receptor (P33533 whole entry): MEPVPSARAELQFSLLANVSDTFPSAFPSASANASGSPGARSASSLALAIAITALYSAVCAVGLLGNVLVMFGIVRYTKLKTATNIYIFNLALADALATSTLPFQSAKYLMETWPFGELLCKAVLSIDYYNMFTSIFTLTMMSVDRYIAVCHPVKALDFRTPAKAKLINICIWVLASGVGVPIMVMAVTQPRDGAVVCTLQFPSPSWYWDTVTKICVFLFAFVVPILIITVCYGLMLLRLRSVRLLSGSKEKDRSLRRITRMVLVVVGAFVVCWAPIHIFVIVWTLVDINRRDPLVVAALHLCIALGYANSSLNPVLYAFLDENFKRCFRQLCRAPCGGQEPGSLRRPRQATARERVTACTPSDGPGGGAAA
Chain of Mu-type opioid receptor (Cavia porcellus) (P97266 whole entry): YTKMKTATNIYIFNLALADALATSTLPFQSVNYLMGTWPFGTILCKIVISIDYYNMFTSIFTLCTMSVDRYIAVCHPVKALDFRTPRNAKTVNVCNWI
Chain of Mu-type opioid receptor (P33535 whole entry): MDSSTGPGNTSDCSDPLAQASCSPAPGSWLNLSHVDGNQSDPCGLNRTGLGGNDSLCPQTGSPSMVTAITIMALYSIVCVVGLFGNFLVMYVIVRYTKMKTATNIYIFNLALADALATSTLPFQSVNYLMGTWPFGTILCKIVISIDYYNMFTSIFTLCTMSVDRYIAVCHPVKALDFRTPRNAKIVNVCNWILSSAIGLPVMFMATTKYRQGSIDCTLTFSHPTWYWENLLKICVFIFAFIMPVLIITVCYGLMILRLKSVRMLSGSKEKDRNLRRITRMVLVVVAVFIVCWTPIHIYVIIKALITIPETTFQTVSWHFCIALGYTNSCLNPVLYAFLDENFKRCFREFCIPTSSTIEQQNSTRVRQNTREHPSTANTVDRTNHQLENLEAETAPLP
Chain of Delta-type opioid receptor (Homo sapiens) (P41143 whole entry): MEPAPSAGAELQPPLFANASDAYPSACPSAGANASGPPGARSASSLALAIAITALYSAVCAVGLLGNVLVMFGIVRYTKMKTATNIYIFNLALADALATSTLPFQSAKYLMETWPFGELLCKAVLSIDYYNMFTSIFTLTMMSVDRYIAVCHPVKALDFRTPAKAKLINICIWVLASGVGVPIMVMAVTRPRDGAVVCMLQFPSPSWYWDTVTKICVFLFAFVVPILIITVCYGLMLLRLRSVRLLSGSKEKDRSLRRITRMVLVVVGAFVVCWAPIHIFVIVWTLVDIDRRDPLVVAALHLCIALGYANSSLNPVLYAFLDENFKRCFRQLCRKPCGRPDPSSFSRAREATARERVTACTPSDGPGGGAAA

Structure (SMILES)	pKi [1]	pKi [2]	Activity [3]	Ke [4] [nM]	Ke [5] [nM]	further results
Cc1cc(O)cc(C)c1C[C@H](N)C(=O)N1Cc2ccccc2C[C@H]1C(=O)N[C@@H](C(=O)N[C@@H](Cc1ccccc1)C(N)=O)[C@H](C)C1CCCCC1	6.54	7.89	–	–	–	–
Cc1cc(O)cc(C)c1C[C@H](N)C(=O)N1Cc2ccccc2C[C@H]1C(=O)N[C@H](C(=O)N[C@@H](Cc1ccccc1)C(=O)O)[C@H](C)C1CCCCC1	6.55	8.70	–	–	–	–
Cc1cc(O)cc(C)c1C[C@H](N)C(=O)N1Cc2ccccc2C[C@H]1C(=O)N[C@@H](C(=O)N[C@@H](Cc1ccccc1)C(N)=O)[C@@H](C)C1CCCCC1	6.70	8.15	–	–	–	–
Cc1cc(O)cc(C)c1C[C@H](N)C(=O)N1Cc2ccccc2CC1C(=O)N[C@@H](C(=O)N[C@@H](Cc1ccccc1)C(=O)O)[C@@H](C)C1CCCCC1 (stereo partly drawn)	–	–	inactive	0.11	19	–
Cc1cc(O)cc(C)c1C[C@H](N)C(=O)N1Cc2ccccc2C[C@H]1C(=O)N[C@@H](C(=O)N[C@@H](Cc1ccccc1)C(=O)O)[C@H](C)C1CCCCC1	6.24	8.70	–	–	–	–
NC(=O)[C@H](Cc1ccccc1)NC(=O)[C@H](Cc1ccccc1)NC(=O)[C@@H]1Cc2ccccc2CN1C(=O)[C@H](N)Cc1ccc(O)cc1	–	–	–	18	–	Ke [6]: 1700 nM
Cc1cc(O)cc(C)c1C[C@H](N)C(=O)N1Cc2ccccc2CC1C(=O)N[C@H](C(=O)N[C@@H](Cc1ccccc1)C(N)=O)[C@H](C)C1CCCCC1 (stereo partly drawn)	–	–	inactive	0.68	–	IC40 [6]: 110 nM
Cc1cc(O)cc(C)c1C[C@H](N)C(=O)N1Cc2ccccc2CC1C(=O)N[C@H](C(=O)N[C@@H](Cc1ccccc1)C(N)=O)[C@@H](C)C1CCCCC1 (stereo partly drawn)	–	–	inactive	0.77	340	–
Cc1cc(O)cc(C)c1C[C@H](N)C(=O)N1Cc2ccccc2C[C@H]1C(=O)N[C@H](C(=O)N[C@@H](Cc1ccccc1)C(=O)O)[C@@H](C)C1CCCCC1	5.85	9.32	–	–	–	–
Cc1cc(O)cc(C)c1C[C@H](N)C(=O)N1Cc2ccccc2CC1C(=O)N[C@@H](C(=O)N[C@@H](Cc1ccccc1)C(=O)O)[C@H](C)C1CCCCC1 (stereo partly drawn)	–	–	inactive	0.55	290	–
Cc1cc(O)cc(C)c1C[C@H](N)C(=O)N1Cc2ccccc2CC1C(=O)N[C@@H](C(=O)N[C@@H](Cc1ccccc1)C(N)=O)[C@H](C)C1CCCCC1 (stereo partly drawn)	–	–	inactive	1.7	670	–
Cc1cc(O)cc(C)c1C[C@H](N)C(=O)N1Cc2ccccc2CC1C(=O)N[C@H](C(=O)N[C@@H](Cc1ccccc1)C(=O)O)[C@H](C)C1CCCCC1 (stereo partly drawn)	–	–	inactive	0.81	–	IC30 [6]: 150 nM
N[C@@H](Cc1ccc(O)cc1)C(=O)N1Cc2ccccc2C[C@H]1C(=O)N[C@@H](Cc1ccccc1)C(=O)N[C@@H](Cc1ccccc1)C(=O)O (H-Y[Tic]FF-OH)	–	–	–	4.8	–	Ke [6]: > 10000 nM
Cc1cc(O)cc(C)c1C[C@@H](N)C(=O)N1Cc2ccccc2C[C@H]1C(=O)N[C@@H](Cc1ccccc1)C(=O)N[C@@H](Cc1ccccc1)C(=O)O	–	–	–	0.2	–	–
N[C@@H](Cc1ccc(O)cc1)C(=O)N1Cc2ccccc2C[C@H]1C(=O)N[C@@H](CC1CCCCC1)C(=O)N[C@@H](Cc1ccccc1)C(=O)O (H-Y[Tic][Cha]F-OH)	5.44	9.21	–	0.44	–	–
Cc1cc(O)cc(C)c1C[C@H](N)C(=O)N1Cc2ccccc2C[C@H]1C(=O)N[C@@H](C(=O)N[C@@H](Cc1ccccc1)C(=O)O)[C@@H](C)C1CCCCC1	7.26	8.82	–	–	–	–
Cc1cc(O)cc(C)c1C[C@H](N)C(=O)N1Cc2ccccc2CC1C(=O)N[C@H](C(=O)N[C@@H](Cc1ccccc1)C(=O)O)[C@@H](C)C1CCCCC1 (stereo partly drawn)	–	–	inactive	0.24	970	–
Cc1cc(O)cc(C)c1C[C@H](N)C(=O)N1Cc2ccccc2C[C@H]1C(=O)N[C@H](C(=O)N[C@@H](Cc1ccccc1)C(N)=O)[C@H](C)C1CCCCC1	6.77	8.39	–	–	–	–
Cc1cc(O)cc(C)c1C[C@H](N)C(=O)N1Cc2ccccc2CC1C(=O)N[C@@H](C(=O)N[C@@H](Cc1ccccc1)C(N)=O)[C@@H](C)C1CCCCC1 (stereo partly drawn)	–	–	inactive	1.94	120	–
Cc1cc(O)cc(C)c1C[C@H](N)C(=O)N1Cc2ccccc2C[C@H]1C(=O)N[C@H](C(=O)N[C@@H](Cc1ccccc1)C(N)=O)[C@@H](C)C1CCCCC1	6.48	8.40	–	–	–	–
